Assay results gathered from unrelated publications.
Protocols differ between the studies behind these lines.
Target: Serine/threonine-protein kinase NIM1 (NIM1K, Homo sapiens, UniProt Q8IY84)

Compound	read-out	action	method	concentration	quantity	result
Cc1cnc(NC2CCOCC2)nc1-n1cnc(C(=O)NC(CN)c2cc(F)cc(Cl)c2)c1 (centres unmarked)	enzyme activity	inhibitor	radiometric	1 µM	remaining activity	40%
O=C(Nc1cnn(-c2csc(C(=O)NC3COC3)c2)c1)Nc1ccccc1Cl	enzyme activity	inhibitor		5 µM	remaining activity	101%
CC/C(=N\NC(=O)NCc1cccc(O)c1)c1ccc(O)c(C)c1O	enzyme activity	inhibitor		0.1 µM	inhibition	-2.9%
Nc1ncnc2occ(-c3ccc(NC(=O)Nc4cc(C(F)(F)F)ccc4F)cc3)c12	cell-free assay	inhibitor		20 µM	remaining signal	67%
COc1cc(Cl)c(C(=O)N[C@@H](CN[C@H]2CC[C@@H](N)CC2)Cc2ccc(C#N)cc2)cc1-c1ccc(CN[C@H](C)c2ccc(C)cc2)o1	enzyme activity	inhibitor		1 µM	remaining activity	98%
Cc1c(C(=O)O)cc(-c2ccc(C3CCNCC3)cc2)c2ccc(-c3ccc(C(F)(F)F)cc3)cc12	binding		competition with immobilised ligand	1 µM	remaining binding	92%
Cc1ccc(NC(=O)c2ccc(C)c(C(F)(F)F)c2)cc1C#Cc1nn(C2CCC(O)CC2)c2ncnc(N)c12 (centres unmarked)	cell-free assay			10 µM	remaining signal	131%
O=C(Nc1cnn(-c2csc(C(=O)NC3COC3)c2)c1)Nc1c(F)cccc1Cl	enzyme activity	inhibitor		5 µM	remaining activity	70.7%
CN1CC(Oc2cnc(C#N)cc2-c2ccn3nc(NC(=O)C4CC4)cc3c2)C1	enzyme activity	inhibitor		1 µM	inhibition	8%
COc1cc(-c2cn(C3CCc4ccccc4N(CC(F)(F)F)C3=O)nn2)ccc1-n1ccc(C)n1 (centres unmarked)	cell-free assay		competition with immobilised ligand	1 µM	remaining binding	80%
Cc1cc(NC(=O)c2cccc3cc(-c4cccc5[nH]nc(N)c45)ccc23)ccc1F	enzyme activity	inhibitor		0.1 µM	activity vs control	115%
